Source: ChEMBL document CHEMBL1781931, “Anacardic acid derivatives as inhibitors of glyceraldehyde-3-phosphate dehydrogenase from Trypanosoma cruzi” (Bioorg Med Chem, 2008)
Active and inactive are the calls of the source. The rule behind the calls is not given here.

How the values were obtained:
[1] = target: T1, Glyceraldehyde-3-phosphate dehydrogenase, glycosomal (Trypanosoma cruzi, UniProt P22513); assay: Inhibition of Trypanosoma cruzi recombinant glycosomal GAPDH expressed in Escherichia coli using GAPDH and D-glyceraldehyde-3-phosphate
T1 sequence (P22513 whole entry): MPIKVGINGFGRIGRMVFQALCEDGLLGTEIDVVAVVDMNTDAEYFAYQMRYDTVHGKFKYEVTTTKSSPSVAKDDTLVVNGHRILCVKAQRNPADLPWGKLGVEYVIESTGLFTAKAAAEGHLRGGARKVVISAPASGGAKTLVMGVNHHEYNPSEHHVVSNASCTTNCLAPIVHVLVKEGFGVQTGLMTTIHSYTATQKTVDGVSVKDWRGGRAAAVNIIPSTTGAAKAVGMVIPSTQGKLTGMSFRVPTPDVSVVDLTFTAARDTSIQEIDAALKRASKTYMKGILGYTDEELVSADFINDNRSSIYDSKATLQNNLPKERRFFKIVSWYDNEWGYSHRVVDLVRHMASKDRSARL
Outline: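 Recombinant T. cruzi GAPDH (20 nM; E. coli-expressed, purified by hydrophobic then cation-exchange chromatography) assayed at 25 °C in triplicate. Buffer: 100 mM triethanolamine-HCl pH 7.5, 1 mM EDTA, 1 mM 2-mercaptoethanol, 30 mM arsenate, 400 µM NAD+, 300 µM G-3-P. NADH formation read at 340 nm for 8 min. Initial rates give % inhibition; IC50 from ≥5 inhibitor concentrations by nonlinear regression.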

[2] = target: T1, Glyceraldehyde-3-phosphate dehydrogenase, glycosomal; assay: Non-competitive inhibition of Trypanosoma cruzi recombinant glycosomal GAPDH expressed in Escherichia coli assessed as dissociation constant for binary enzyme-inhibitor complex using NAD+ substrate by Lineweaver-Burk plot method
Outline: (§1)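 Inhibition type and Ki/αKi were determined against each substrate (G-3-P or NAD+), varying that substrate at 3 or 4 inhibitor concentrations. Conditions were otherwise those of the 340 nm NADH assay: 20 nM recombinant GAPDH, pH 7.5 triethanolamine buffer, 25 °C. Double-reciprocal plots were used, with parameters fitted in an enzyme-kinetics module. Means are of ≥3 experiments.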

[3] = target: T1, Glyceraldehyde-3-phosphate dehydrogenase, glycosomal; assay: Non-competitive inhibition of Trypanosoma cruzi recombinant glycosomal GAPDH expressed in Escherichia coli assessed as dissociation constant for ternary enzyme-substrate-inhibitor complex using D-glyceraldehyde-3-phosphate substrate by Lineweaver-Burk plot method; outline: as §1
[4] = target: T1, Glyceraldehyde-3-phosphate dehydrogenase, glycosomal; assay: Non-competitive inhibition of Trypanosoma cruzi recombinant glycosomal GAPDH expressed in Escherichia coli assessed as dissociation constant for binary enzyme-inhibitor complex using D-glyceraldehyde-3-phosphate substrate by Lineweaver-Burk plot method; outline: as §1
[5] = target: T1, Glyceraldehyde-3-phosphate dehydrogenase, glycosomal; assay: Non-competitive inhibition of Trypanosoma cruzi recombinant glycosomal GAPDH expressed in Escherichia coli assessed as dissociation constant for ternary enzyme-substrate-inhibitor complex using NAD+ substrate by Lineweaver-Burk plot method; outline: as §1
[6] = target: Glyceraldehyde-3-phosphate dehydrogenase, glycosomal (Trypanosoma cruzi) (UniProt P22513); assay: Inhibition of Trypanosoma cruzi recombinant glycosomal GAPDH expressed in Escherichia coli using GAPDH and D-glyceraldehyde-3-phosphate in presence of 0.01% Triton X-100
Chain of Glyceraldehyde-3-phosphate dehydrogenase, glycosomal (Trypanosoma cruzi) (P22513 whole entry): as above
Outline: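 Assay as for the standard GAPDH rate measurement: 20 nM recombinant enzyme, triethanolamine-HCl pH 7.5 with EDTA, 2-mercaptoethanol, arsenate, 400 µM NAD+ and 300 µM G-3-P, 25 °C, NADH followed at 340 nm. Triton X-100 was added to 0.01% final, from a freshly made 1% (v/v) stock in triethanolamine buffer, to test for nonspecific inhibition.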

| SMILES | IC50 [1] [µM] | further results |
| --- | --- | --- |
| CCCCCCCC=Cc1cccc(OC)c1C(=O)OCC (mixture of isomers) | > 300 |  |
| CCOC(=O)c1c(C=CCCCCCCCCOC2CCCCO2)cccc1OC (mixture of isomers) | > 300 |  |
| CCCCCCCCCCC=Cc1cccc(OC)c1C(=O)OCC (mixture of isomers) | > 300 |  |
| CCOC(=O)c1c(C=CCCCCOC2CCCCO2)cccc1OC (mixture of isomers) | > 300 |  |
| O=CCCCCCCCc1cccc(O)c1C(=O)O | > 250 |  |
| CCOC(=O)c1c(CCCCCCOC2CCCCO2)cccc1OC (configuration not stated) | > 250 |  |
| CCOC(=O)c1c(CCCCCCCCCCOC2CCCCO2)cccc1OC (configuration not stated) | > 250 |  |
| CCOC(=O)c1c(C=CCCCCCCOC2CCCCO2)cccc1OC (mixture of isomers) | > 300 |  |
| CCOC(=O)c1c(O)cccc1CCCCCCCCO | > 250 |  |

The next lines start with results.

| IC50 [1] [µM] | SMILES | further results |
| --- | --- | --- |
| > 250 | CCCCCCCCCc1cccc(O)c1C(=O)OCC |  |
| > 250 | O=C(O)c1c(O)cccc1CCCCCCCCO |  |
| 215 | CCCCCCCCCCCCc1cccc(O)c1C(=O)OCC |  |
| > 250 | CCOC(=O)c1c(O)cccc1CCCCCCCCCCO |  |
| > 250 | CCCCCCCCCCCCc1cccc(OC)c1C(=O)OCC |  |
| 200 | CCCCCCCCCc1cccc(O)c1C(=O)O |  |
| > 250 | O=C(O)c1c(O)cccc1CCCCCCO |  |
| > 250 | CCOC(=O)c1c(O)cccc1CCCCCCO |  |
| 55 | CCCCCCCCCCCCc1cccc(O)c1C(=O)O | Ki [2]: 5 µM; Ki [3]: 38 µM; Ki [4]: 4 µM; Ki [5]: 43 µM; inhibition [6]: Active |
| > 250 | CCCCCCCCCc1cccc(OC)c1C(=O)OCC |  |
| > 250 | CCOC(=O)c1c(CCCCCCCCOC2CCCCO2)cccc1OC (configuration not stated) |  |
| 240 | O=C(O)c1c(O)cccc1CCCCCCCCCCO |  |
| 28 | C=CC/C=C\C/C=C\CCCCCCCc1cccc(O)c1C(=O)O [ANACARDIC ACID] | Ki [2]: 4 µM; Ki [3]: 4 µM; Ki [4]: 2 µM; Ki [5]: 6 µM; inhibition [6]: Active |
